Experimental data: ChEMBL document CHEMBL3352635 (Bioorg Med Chem Lett, 2014)

Legend:
[1] = AUC in Sprague-Dawley rat at 44.83 mg/kg, po; format: ADME, organism-based; set-up: dose 44.83 mg/kg, route oral; details: plasma
Outline: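 Plasma parent-drug concentration followed over time up to 8 h. AUC in µg*h/mL from the concentration–time profile. Cmax and Tmax taken from the profile.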

[2] = Half life in simulated gastric fluid at pH 1.2 by HPLC analysis; format: ADME
Outline: (§1)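 Compounds incubated at 37 °C in simulated gastric fluid (pH 1.2), simulated intestinal fluid (pH 6.8) or 100% human plasma for up to 180 min. […] Half-life estimated from the decay.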

[3] = Metabolic stability in simulated gastric fluid assessed as compound remaining at pH 1.2 after 10 mins by HPLC analysis; format: ADME; details: read-out: Stability; outline: as §1
[4] = Metabolic stability in simulated gastric fluid assessed as compound remaining at pH 1.2 after 15 mins by HPLC analysis; format: ADME; details: read-out: Stability; outline: as §1
[5] = Metabolic stability in simulated gastric fluid assessed as compound remaining at pH 1.2 after 30 mins by HPLC analysis; format: ADME; details: read-out: Stability; outline: as §1
[6] = Metabolic stability in simulated gastric fluid assessed as compound remaining at pH 1.2 after 180 mins by HPLC analysis; format: ADME; details: read-out: Stability; outline: as §1
[7] = Metabolic stability in simulated gastric fluid assessed as compound remaining at pH 1.2 after 60 mins by HPLC analysis; format: ADME; details: read-out: Stability; outline: as §1
[8] = Metabolic stability in simulated gastric fluid assessed as compound remaining at pH 1.2 after 120 mins by HPLC analysis; format: ADME; details: read-out: Stability; outline: as §1
[9] = Metabolic stability in simulated gastric fluid assessed as compound remaining at pH 1.2 measured immediately by HPLC analysis; format: ADME; details: read-out: Stability; outline: as §1
[10] = Metabolic stability in simulated gastric fluid assessed as compound remaining at pH 1.2 after 5 mins by HPLC analysis; format: ADME; details: read-out: Stability; outline: as §1
in vivo [11] = details: Sprague-Dawley, rat, plasma, po, 10 mg/kg
in vivo [12] = details: Sprague-Dawley, rat, plasma, po, 10 mg/kg; remark: listed apart in the source
in vivo [13] = details: Sprague-Dawley, rat, po, 10 mg/kg
in vivo [14] = details: Sprague-Dawley, rat, plasma, po, 10 mg/kg; remark: listed apart in the source
in vivo [15] = details: Sprague-Dawley, rat, po, 10 mg/kg; remark: listed apart in the source
[16] = Metabolic stability in simulated gastric fluid assessed as chlorambucil level; format: ADME, tissue-based, Stomach; details: simulated gi fluid
Rattus norvegicus [17] = assay: Antiinflammatory activity in Sprague-Dawley rat assessed as plasma nitrate/nitrite AUC at 14.94 mg/kg, po by Griess assay (reference value: 371.1 uM.h); format: functional, organism-based; set-up: dose 14.94 mg/kg
Outline: (§2)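 Sprague–Dawley rats given compounds orally, with vehicle-dosed controls. […] Plasma nitrate/nitrite (NOx) measured by the Griess method as an indirect measure of NO released, over 8 h (sampling included 1, 2, 4 and 6 h). Plasma nitrate/nitrite AUC in µM*h.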

[18] = Half life in human plasma by HPLC analysis; format: ADME, cell-free; outline: as §1
[19] = Stability of the compound assessed as compound remaining at 50 degC after 5 days; format: physicochemical; details: read-out: Stability
Outline: (§3)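 Solid-state storage stability at room temperature and at 50 °C, followed for up to 1 month (25 days for one compound). Remaining compound measured, along with the amounts of parent drug and salicylic acid generated.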

[20] = Stability of the compound assessed as compound remaining at RT after 18 days; format: physicochemical; details: read-out: Stability
[21] = Metabolic stability in simulated intestinal fluid assessed as compound remaining at pH 6.8 after 5 mins by HPLC analysis; format: ADME; details: read-out: Stability; outline: as §1
[22] = Metabolic stability in simulated intestinal fluid assessed as compound remaining at pH 6.8 after 120 mins by HPLC analysis; format: ADME; details: read-out: Stability; outline: as §1
[23] = Metabolic stability in simulated gastric fluid assessed as compound remaining at pH 1.2 after 20 mins by HPLC analysis; format: ADME; details: read-out: Stability; outline: as §1
[24] = Metabolic stability in simulated gastric fluid assessed as compound remaining at pH 1.2 after 40 mins by HPLC analysis; format: ADME; details: read-out: Stability; outline: as §1
[25] = Stability of the compound assessed as compound remaining at RT after 3 days; format: physicochemical; details: read-out: Stability
[26] = Metabolic stability in simulated intestinal fluid assessed as compound remaining at pH 6.8 measured immediately by HPLC analysis; format: ADME; details: read-out: Stability; outline: as §1
Rattus norvegicus [27] = assay: Antiplatelet activity in Sprague-Dawley rat assessed as inhibition of TXB2 formation at 44.82 mg/kg, po od after 7 days by EIA relative to vehicle-treated control; format: functional; details: 168 h
Outline: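 Sprague–Dawley rats dosed orally once daily for 7 days with aspirin 30 mg/kg or prodrug 44.82 mg/kg (equimolar), with vehicle 1 ml/kg as control. Serum TXB2 levels estimated. Inhibition expressed as % reduction versus vehicle.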

[28] = Metabolic stability in simulated intestinal fluid assessed as compound remaining at pH 6.8 after 2 mins by HPLC analysis; format: ADME; details: read-out: Stability; outline: as §1
Rattus norvegicus [29] = assay: Antiinflammatory activity in Sprague-Dawley rat assessed as plasma nitrate/nitrite at 14.94 mg/kg, po up to 8 hrs; format: functional; outline: as §2
[30] = Metabolic stability in simulated intestinal fluid assessed as compound remaining at pH 6.8 after 10 mins by HPLC analysis; format: ADME; details: read-out: Stability; outline: as §1
[31] = Metabolic stability in simulated gastric fluid assessed as compound remaining at pH 1.2 after 2 mins by HPLC analysis; format: ADME; details: read-out: Stability; outline: as §1
Rattus norvegicus [32] = assay: Toxicity in rat assessed as gastric lesion and ulcer area at 298.8 mg/kg, po after 5 hrs; format: organism-based, Stomach; set-up: dose 298.8 mg/kg, route oral; details: in vivo
[33] = Stability of the compound assessed as compound remaining at 50 degC measured immediately; format: physicochemical; details: read-out: Stability; outline: as §3
[34] = Stability of the compound assessed as compound remaining at 50 degC after 2 days; format: physicochemical; details: read-out: Stability
[35] = Stability of the compound assessed as compound remaining at 50 degC after 1 month; format: physicochemical; details: read-out: Stability; outline: as §3
[36] = Stability of the compound assessed as compound remaining at RT measured immediately; format: physicochemical; details: read-out: Stability; outline: as §3
[37] = Stability of the compound assessed as compound remaining at RT after 1 month; format: physicochemical; details: read-out: Stability; outline: as §3
[38] = Metabolic stability in simulated intestinal fluid assessed as compound remaining at pH 6.8 after 20 mins by HPLC analysis; format: ADME; details: read-out: Stability; outline: as §1
[39] = Half life in simulated intestinal fluid at pH 6.8 by HPLC analysis; format: ADME; outline: as §1
[40] = AUC in Wistar rat at 44.83 mg/kg, po; format: ADME, organism-based; set-up: dose 44.83 mg/kg, route oral; details: plasma
Outline: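 Single oral dosing in Wistar rats to compare […]. Aspirin at 30 mg/kg or the prodrug at 44.83 mg/kg (equimolar to 30 mg/kg aspirin). Plasma aspirin measured over time. AUC in µg*h/mL.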

[41] = Metabolic stability in simulated intestinal fluid assessed as compound remaining at pH 6.8 after 60 mins by HPLC analysis; format: ADME; details: read-out: Stability; outline: as §1

Q: With `CCC(OC(=O)c1ccccc1OC(C)=O)O[N+](=O)[O-]` (configuration not stated) as the compound, how does the AUC [1] read?
A: Its AUC is 53600 ng·h/mL.

Q: With `CCCCC(OC(=O)[C@@H](C)c1ccc2cc(OC)ccc2c1)O[N+](=O)[O-]` (some centres not stated) as the compound, how does the half-life [2] read?
A: The half-life was > 180 min.

Q: And the remaining at 10 min [3]?
A: Its remaining at 10 min is 96%.

Q: And the remaining at 0.25 h [4]?
A: Its remaining at 0.25 h is 87%.

Q: And the remaining at 0.5 h [5]?
A: Its remaining at 0.5 h is 87%.

Q: And the remaining at 3 h [6]?
A: Its remaining at 3 h is 71%.

Q: What about the remaining at 1 h [7] of the same compound?
A: The remaining at 1 h was 87%.

Q: What about the remaining at 2 h [8] of the same compound?
A: The remaining at 2 h was 80%.

Q: What about the remaining at 0 min [9] of the same compound?
A: The remaining at 0 min was 100%.

Q: And the remaining at 5 min [10]?
A: The remaining at 5 min was 98%.

Q: Which Cmax at 4 h (in vivo [11]) does the source give for `COc1ccc2cc([C@H](C)C(=O)O)ccc2c1` [NAPROXEN] here?
A: Its Cmax at 4 h is > 20000 ng/mL.

Q: And the Cmax at 8 h (in vivo [12])?
A: The Cmax at 8 h was < 15000 ng/mL.

Q: What about the Cmax at 0.25 h (in vivo [13]) of the same compound?
A: Its Cmax at 0.25 h is 55000 ng/mL.

Q: And the Cmax at 2 h (in vivo [14])?
A: The Cmax at 2 h was > 30000 ng/mL.

Q: What about the Tmax (in vivo [15]) of the same compound?
A: The Tmax was 15 min.

Q: With `CC(OC(=O)CCCc1ccc(N(CCCl)CCCl)cc1)O[N+](=O)[O-]` (configuration not stated) as the compound, how does the t1/2 [16] read?
A: The t1/2 was < 5 min.

Q: For `CC(=O)Oc1ccccc1C(=O)OC(C)O[N+](=O)[O-]` (configuration not stated), which AUC (Rattus norvegicus [17]) is on record?
A: Its AUC is 1480 µM·h.

Q: And the half-life [2]?
A: The half-life was < 10 min.

Q: And the half-life [18]?
A: The half-life was < 5 min.

Q: And the remaining at 120 h [19]?
A: The remaining at 120 h was 98.2%.

Q: What about the remaining at 10 min [3] of the same compound?
A: The remaining at 10 min was 45%.

Q: What about the remaining at 432 h [20] of the same compound?
A: The remaining at 432 h was 99%.

Q: What about the remaining at 5 min [21] of the same compound?
A: The remaining at 5 min was 82%.

Q: And the remaining at 2 h [22]?
A: Its remaining at 2 h is 0%.

Q: And the remaining at 20 min [23]?
A: The remaining at 20 min was 14%.

Q: What about the remaining at 40 min [24] of the same compound?
A: Its remaining at 40 min is 12%.

Q: What about the remaining at 1 h [7] of the same compound?
A: Its remaining at 1 h is 0%.

Q: And the remaining at 72 h [25]?
A: Its remaining at 72 h is 98.9%.

Q: And the remaining at 0 min [26]?
A: Its remaining at 0 min is 100%.

Q: What about the inhibition in vivo at 44.82 mg/kg (Rattus norvegicus [27]) of the same compound?
A: The inhibition in vivo at 44.82 mg/kg was 72.6%.

Q: And the remaining at 2 min [28]?
A: Its remaining at 2 min is 91%.

Q: What about the Activity (Rattus norvegicus [29]) of the same compound?
A: Its Activity is 180 µM.

Q: And the remaining at 10 min [30]?
A: The remaining at 10 min was 52%.

Q: What about the AUC [1] of the same compound?
A: The AUC was 89800 ng·h/mL.

Q: And the remaining at 2 min [31]?
A: Its remaining at 2 min is 78%.

Q: And the Activity (Rattus norvegicus [32])?
A: The Activity was 1 mm2.

Q: And the remaining at 0 days [33]?
A: Its remaining at 0 days is 99.1%.

Q: What about the remaining at 48 h [34] of the same compound?
A: Its remaining at 48 h is 98.8%.

Q: And the remaining at 0 min [9]?
A: The remaining at 0 min was 100%.

Q: And the remaining at 730.5 h [35]?
A: The remaining at 730.5 h was 88.3%.

Q: What about the remaining at 0 days [36] of the same compound?
A: The remaining at 0 days was 99.1%.

Q: What about the remaining at 730.5 h [37] of the same compound?
A: The remaining at 730.5 h was 98.6%.

Q: What about the remaining at 5 min [10] of the same compound?
A: Its remaining at 5 min is 65%.

Q: And the remaining at 20 min [38]?
A: Its remaining at 20 min is 32%.

Q: And the half-life [39]?
A: The half-life was < 15 min.

Q: What about the AUC [40] of the same compound?
A: The AUC was 398000 ng·h/mL.

Q: And the remaining at 1 h [41]?
A: Its remaining at 1 h is 4%.
